# PDI inh: inhibitors of human PDI, primary screen, biochemical, turbidity, single point, plate reader | AID 588391, 2011 | Protein disulfide-isomerase (Homo sapiens), P07237 | actives 0.052% (n = 350,000) | inhibition, % at 10 µM | PDI insulin aggregation turbidity, A650, 90 min;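 active = mean inhibition across replicates of 30% or more, whatever share of single replicates reach that level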
# ERp5 inh: inhibitors of ERp5-driven insulin aggregation, primary screen, biochemical, turbidity, absorbance 650 nm, single point; Protein disulfide-isomerase A6 (Homo sapiens), Q15084; AID 651711, 2012; inhibition, % at 9.99 µM; actives 0.05% (n = 350,000); 90 min;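 active = mean replicate inhibition above about 25%, with every replicate also reaching it, limit read from the data, passing the limit was not always enough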
# Target sequence (Q15084 whole entry, looked up): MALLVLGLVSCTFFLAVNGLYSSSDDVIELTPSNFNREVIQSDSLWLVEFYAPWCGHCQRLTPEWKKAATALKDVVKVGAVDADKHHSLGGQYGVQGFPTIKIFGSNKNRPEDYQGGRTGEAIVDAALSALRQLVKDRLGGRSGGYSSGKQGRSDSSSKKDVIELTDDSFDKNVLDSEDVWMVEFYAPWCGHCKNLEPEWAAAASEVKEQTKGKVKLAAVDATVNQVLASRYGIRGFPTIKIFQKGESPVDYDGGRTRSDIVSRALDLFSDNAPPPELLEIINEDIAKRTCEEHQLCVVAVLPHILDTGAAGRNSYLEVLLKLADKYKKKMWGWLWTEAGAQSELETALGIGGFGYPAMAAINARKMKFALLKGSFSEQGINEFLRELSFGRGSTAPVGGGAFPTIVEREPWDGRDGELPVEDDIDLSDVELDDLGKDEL
# ERAP1 inh: human ERAP1 aminopeptidase inhibitors, primary screen, biochemical, single point, plate reader; Endoplasmic reticulum aminopeptidase 1 (Homo sapiens), Q9NZ08; recombinant ERAP1, Leu-AMC fluorescence, 60 min; inhibition, % at 10.7 µM; actives 0.15% (n = 340,000);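 active = mean replicate inhibition of at least 30%, or all replicates individually reaching that 30% level; inactive = mean below 30% and not every replicate reaching it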;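 note: 0% = neutral control wells and 100% = L-leucinethiol positive control wells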
# FGF22 binding: binders of human FGF22 protein, primary screen, FGF22 synaptogenesis inhibitor project, biophysical, thermal shift, single point | Fibroblast growth factor 22 (Homo sapiens), Q9HCT0 | recombinant FGF22 thermal shift, SYPRO orange fluorescence; percent of sucrose octasulfate shift, DMSO zero | activity (Tm shift, normalised), % at 9.99 µM | actives 1.5% (n = 340,000);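 active = mean Tm shift, scaled 0 neutral to 100 positive control, at about 1.3% or above, every replicate too, limit read from the data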
# Target sequence (Q9HCT0 whole entry, looked up): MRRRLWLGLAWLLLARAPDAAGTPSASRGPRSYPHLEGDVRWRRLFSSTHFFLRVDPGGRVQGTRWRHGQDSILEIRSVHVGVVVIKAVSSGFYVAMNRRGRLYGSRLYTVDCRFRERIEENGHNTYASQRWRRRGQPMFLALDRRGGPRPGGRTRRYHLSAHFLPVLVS
# S100A4 MyoIIA: inhibitors of S100A4-myosin IIA peptide binding, primary screen, biochemical, fluorescence polarization, TAMRA-MyoIIA peptide | AID 652163, 2013 | inhibition, % at 10.7 µM | actives 0.14% (n = 360,000) | Protein S100-A4 (Homo sapiens), P26447;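 active = mean inhibition of at least 70% across replicates, with every replicate also reaching that level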
#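 Test system: S100A4 monomer protein. Medium: HEPES buffer with Ca2+, pH 7.2. Reagent: fluorescent myosin IIA peptide, 5 nM. Compound dosing: single-point compound testing. Timing: 5 min between mix addition and reading. Benchmarks: DMSO neutral and TFP positive wells.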
# An asterisk follows results filed as active; nt = no result shown. The sample as a whole holds a higher share of hits than the screen did.
SMILES,PDI inh,ERp5 inh,ERAP1 inh,FGF22 binding,S100A4 MyoIIA
Cc1cccc(Nc2nc(N)nc(CN3CCN(c4ccccc4F)CC3)n2)c1,10,nt,nt,nt,nt
CN(c1nc2nonc2nc1NC1CC1)C1CCOC1 (configuration not stated),4,3,3,43*,0
COc1ccc(C(=O)Cc2ccccc2C(=O)O)cc1,-3,-10,-3,0,-3
COc1ccc(C2CC(c3ccccc3)=NN2C(=O)COC(=O)CNC(=O)c2ccccc2)cc1 (configuration not stated),12,1,1,0,3
Cc1ccc(Nc2nnc(-c3ccccc3N)o2)cc1C,25,1,nt,0,-2
O=C(NNC(=O)c1ccc2ccccc2c1)Nc1ccc(F)cc1,4,26*,-3,0,9
O=C(NC1CCCCC1)N1CCc2ccccc2C1,-6,-1,0,0,0
Cc1ccc(C(=O)Nc2cccc(C(F)(F)F)c2)cc1NC(=O)c1c[nH]c2cc(C(F)(F)F)ccc2c1=O,11,2,5,44*,1
CN(CC(=O)Nc1ccc(F)c(F)c1F)C(=O)CCCc1nc2ccccc2c(=O)[nH]1,7,5,-2,0,-1
CN(C)CC(=O)N[C@H]1CC[C@@H](CCNS(=O)(=O)c2ccccc2)O[C@H]1CO,nt,-7,-4,0,5
COc1cc(/C=C/C(=O)OCC(=O)NCCc2ccccc2)cc(OC)c1OC,-2,-2,-2,44*,2
COc1ccc(CC(=O)NC(C)c2nnc(SCC(=O)Nc3cc(C)ccc3OC)n2C)cc1 (configuration not stated),-2,-1,3,1.6*,5
CCOC(=O)C1(Cc2ccccc2)CCN(Cc2csc(C(C)=O)c2)CC1,3,-2,-3,44*,-5
COc1cccc(C2=NN(C(=O)c3ccco3)C(O)(C(F)(F)F)C2)c1 (configuration not stated),2,2,0,0,2
N#CCC(=O)N/N=C/c1ccccc1Cl,17,4,0,44*,-1
Cc1ccccc1C(=O)N1CCC(n2nccc2NC(=O)C2CC2)CC1,9,nt,nt,nt,nt
COc1cccc2c1C(=O)c1c(O)c3c(c(O)c1C2=O)C[C@@](O)(C(=O)CO)C[C@@H]3O[C@H]1C[C@H](N)[C@H](O)[C@H](C)O1,7,8,7,0,178*
Cc1cccc(C)c1Nc1ncnc(N)c1[N+](=O)[O-],-7,-1,9,0,-2
Cc1ccc(N=C2NC(=O)/C(=C\c3cccs3)S2)cc1C,4,3,2,0,13
Cc1nn(C)c(C(=O)NNC(=S)NC2CCCCC2)c1Br,-9,6,1,43*,-7
Cc1cn(-c2ccccc2)c(C)c1/C=N\Nc1nc(N2CCOCC2)nc(N2CCOCC2)n1,-6,1,-2,43*,0
O=[N+]([O-])c1ccc(NC2CCCCC2)nc1,-5,3,0,0,4
COC(=O)c1sc2cc([N+](=O)[O-])cc(SCC(C)C)c2c1N,-16,2,0,44*,4
CCOC(=O)NC(=O)CSc1nnc(C2CC2)n1Cc1ccco1,-3,4,-4,43*,-3
Cc1cccc(C)c1N1C(=O)CC(Sc2ccccc2N)C1=O (configuration not stated),-5,10,-1,44*,3
SMILES,PDI inh,ERp5 inh,ERAP1 inh,FGF22 binding,S100A4 MyoIIA
CC(C)OC(=O)c1c(NS(=O)(=O)c2ccccc2)sc2c1CCCC2,-1,nt,nt,nt,nt
C[C@H](CO)N1C[C@H](C)[C@H](CN(C)C(=O)Nc2ccc(F)cc2)OCCCC[C@H](C)Oc2ccc(NC(=O)Nc3ccc(C(F)(F)F)cc3)cc2C1=O,nt,2,-5,1.3*,-29
O=C(COc1cccc2ccccc12)N/N=C/c1ccncc1,5,-2,0,43*,-43
CN(C)/C=N/NC(=O)c1ccccc1,11,7,-2,nt,-11
Cc1cc(OC(=O)c2ccc(S(=O)(=O)N3CCCCC3)cc2)c([N+](=O)[O-])c(=O)[nH]1,-5,5,3,0,-2
O=C1N(Cc2cccc(Cl)c2)C[C@@H]2C[C@@H](c3cccn3-c3nccs3)N3CCC[C@@]123,0,7,nt,0,-4
CN(CCc1ccccc1)C(=O)c1ccc(NC(=O)Cc2cccc(NC(=O)C3CCN(C(=O)C4CC4)CC3)c2)cc1,0,-5,0,0,-5
O=C1OC(c2cccs2)=N/C1=C/c1ccc(-c2cccc(C(=O)O)c2)o1,0,9,2,9.4*,-13
C[n+]1ccccc1C1CCCC/C1=N\NC(N)=S (configuration not stated),-1,5,43*,43*,-3
S=C(Nc1ccc(Cl)cc1)N1CCN(Cc2ccccc2)CC1,-10,2,10,0,0
CC(C)(CO)NCC(O)Cn1cc(C=O)c2ccccc21 (configuration not stated),-3,4,0,43*,-2
Cc1ccc(NCC(=O)N/N=C/c2cc(O)ccc2[N+](=O)[O-])cc1,-6,-1,5,43*,-13
CCn1c(SCC(=O)N2CCCCC2)nc(O)cc1=O,-8,nt,nt,nt,nt
O=C1CCCN1S(=O)(=O)c1ccccc1,5,-4,12,0,-2
O=C(CNCc1ccccc1)Nc1ccccc1-c1ccccc1,6,0,1,44*,1
C=CCSC1=N/C(=C\c2cc(OCC)c(OC(C)=O)c([N+](=O)[O-])c2)C(=O)S1,-5,nt,nt,nt,nt
O=C(C[C@@H]1CC[C@@H](NC(=O)c2ccccc2)[C@@H](CO)O1)NCCc1ccncc1,nt,-1,0,0,-3
CC1CCCN(CCC(=O)Nc2ccc3c(c2)CCC3)C1 (configuration not stated),6,nt,nt,nt,nt
O=C(CCCc1ccccn1)c1ccc(-c2ccccc2)cc1,8,-7,0,44*,-2
C[C@@H]1CN([C@H](C)CO)C(=O)c2cc(C#CC3CCCCC3)cnc2O[C@H]1CN(C)C(=O)Cc1ccccn1,nt,-3,2,-1,-2
C[C@H](CO)N1C[C@H](C)[C@@H](CN(C)Cc2ccc(C(=O)O)cc2)Oc2ccc(NC(=O)Cc3cn(C)c4ccccc34)cc2C1=O,nt,0,2,0,9
O=C(COc1ccc(S(=O)(=O)NC2CCCCC2)cc1)NC1CCCC1,-3,1,-1,43*,0
CCOc1ccccc1OCC(=O)NCCc1ccc(S(N)(=O)=O)cc1,1,3,2,43*,-5
O=C(/C=C/c1c(Cl)nc2ccccn12)Nc1ccc(F)cc1,-2,2,-2,44*,-1
CCOC(=O)C1(CCCc2ccccc2)CCN(C(=O)c2cc(C)nc(C)n2)CC1,8,-53,19,0,-1

# Screening data deposited in PubChem by Broad Institute.
